Results on 15 molecules are retold here after ChEMBL document CHEMBL3102703, “Chemical constituents from Inonotus obliquus and their biological activities” (J Nat Prod, 2014).

Experiment [1] in a line: Hepatoprotective activity against D-galactosamine-induced toxicity in rat WB-F344 cells assessed as cell survival at 10 uM preincubated for 1 hr followed by D-galactosamine challenge measured after 24 hrs by MTT assay relative to normal cell. The experiment is classed as functional. To be noted: read-out: Survival. A digest of the protocol:
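WB-F344 cells exposed to D-galactosamine, with test agents at 10 μM and bicyclol at 10 μM as positive control. Readout is optical density (OD). Survival is expressed as % of untreated normal cells. Values are means ± SD, n = 3 (n = 6 for normal and model-control groups).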
In general terms: Tetrazolium assays rely on reduction of a dye to a coloured formazan, in cell work by metabolically active cells.

Experiment [2] is described as follows: Hepatoprotective activity in rat WB-F344 cells assessed as inhibition of D-galactosamine-induced toxicity at 10 uM preincubated for 1 hr followed by D-galactosamine challenge measured after 24 hrs by MTT assay relative to control. It counts as functional. A digest of the protocol: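 WB-F344 rat liver cells, compounds at 10 μM, D-galactosamine injury. Read-out is optical density. Survival is given as % of untreated normal cells. Inhibition (%) = [(OD sample − OD control)/(OD normal − OD control)] × 100. Bicyclol at 10 μM is the positive control. Data are means ± SD: n = 3 for samples, n = 6 for normal and control wells.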

The next experiment deals with KB. As to the kind of experiment: Cytotoxicity against human KB cells after 4 days by MTT assay. The experiment is classed as functional, cell-based. To be noted: 96 h.
Experiment [3] is described as follows: Cytotoxicity against human Bel7402 cells after 4 days by MTT assay. To be noted: Bel-7402, 96 h. It counts as functional, cell-based.
For another experiment, the system named is A549. As to the kind of experiment: Cytotoxicity against human A549 cells after 4 days by MTT assay. The experiment is classed as functional, cell-based. To be noted: A549, 96 h.
The nature of experiment [4]: Inhibition of tyrosine kinase (unknown origin) by ELISA. Also on record: species or system Homo sapiens. Background: In an ELISA, binding on a coated surface is turned into a signal by an enzyme label.

SMILES strings stand for the structures.

By inhibition is commonly meant the relative decrease from the control value, in per cent. The term IC50 denotes the concentration at which inhibition is half-maximal. A high value points to weaker potency in that assay.

As to `CC(C)=C(C)[C@@H]1C[C@H]([C@H]2CC[C@@]3(C)C4=C(CC[C@]23C)[C@@]2(C)CC[C@H](O)C(C)(C)[C@@H]2CC4)C(=O)O1`, in experiment [1], the viability at 10 µM was 91%. Moreover, in experiment [2], the inhibition at 10 µM came out at 71.9%.

`CC(C)c1ccc2c(c1)C(=O)C[C@H]1C(C)(C)CCC[C@@]21C(=O)O`: the viability at 10 µM in experiment [1] was 79%. Besides, the inhibition at 10 µM in experiment [2] came out at 34.4%.

In the case of `CC(C)=CCC(O)[C@@H](C)[C@H]1CC[C@@]2(C)C3=C(C(=O)C[C@]12C)[C@@]1(C)CC[C@H](O)C(C)(C)[C@@H]1CC3` (stereo partly drawn), the viability at 10 µM in experiment [1] was 94%. Besides, the inhibition at 10 µM in experiment [2] was 81.2%.

Turning to `CC(C)[C@@H](C)CC[C@@H](C)[C@H]1CC[C@H]2C3=CCC4C[C@@H](O)CC[C@]4(C)[C@H]3CC[C@]12C` (stereo partly drawn), the viability at 10 µM in experiment [1] came out at 80%. In experiment [2], the inhibition at 10 µM stood at 37.4%.

Take `C=C(C)C(=O)CC(O)[C@@H](C)[C@H]1CC[C@@]2(C)C3=C(CC[C@]12C)[C@@]1(C)CC[C@H](O)C(C)(C)[C@@H]1CC3` (stereo partly drawn): the concentration for half-maximal inhibition (IC50) was 9.9 µM in the experiment with KB, over 10 µM in experiment [3] and over 10 µM with A549.

Consider `CC(C)[C@@H](C)/C=C/[C@@H](C)[C@H]1CC[C@H]2C3=CC[C@H]4C[C@@H](O)CC[C@]4(C)[C@H]3CC[C@]12C`, for which the viability at 10 µM in experiment [1] worked out at 82%. Also, the inhibition at 10 µM in experiment [2] is 43.8%.

As for `CC(=O)/C=C/c1ccc(O)c(O)c1`, the figures for the IC50 (in the experiment on KB; in experiment [3]; in the experiment on A549) were over 10 µM, 4.7 µM and over 10 µM, respectively.

As for `COC(=O)c1cc(OC)c2c(c1-c1c(CO)cc(OC)c3c1OCO3)OCO2` [BICYCLOL], in experiment [1], the viability at 10 µM came to 80%.

As to `O=c1[nH]cc(F)c(=O)[nH]1` [FLUOROURACIL], the values for the IC50 (in the experiment on KB; in experiment [3]) were 8.1 µM and 5.5 µM, respectively.

On to `CC(C)=CC[C@@H](O)[C@@H](C)[C@H]1CC[C@@]2(C)C3=C(CC[C@]12C)[C@@]1(C)CC[C@H](O)C(C)(C)[C@@H]1CC3` [INOTODIOL], for which the viability at 10 µM in experiment [1] stood at 86%. Also, the inhibition at 10 µM in experiment [2] worked out at 56.3%.

Turning to `CC(C)=CCC[C@@H](C)[C@H]1CC[C@@]2(C)C3=C(CC[C@]12C)[C@@]1(C)CC[C@H](O)C(C)(C)[C@@H]1CC3` [LANOSTEROL], the viability at 10 µM in experiment [1] is 92%. The inhibition at 10 µM in experiment [2] was 74.8%.

In the case of `CC[C@H](CC[C@@H](C)[C@H]1CC[C@H]2[C@@H]3CCC4=C[C@@H](O)CC[C@]4(C)[C@H]3CC[C@]12C)C(C)C` [LAWSARITOL], the viability at 10 µM in experiment [1] was found to be 81%. In experiment [2], the inhibition at 10 µM was determined as 40.6%.

For the molecule `O=Cc1ccc(O)c(O)c1` [PROTOCATECHUALDEHYDE], the IC50 in the experiment with KB is over 10 µM; in experiment [4], 7.7 µM; in experiment [3], 3.7 µM; in the experiment on A549, 3.1 µM.

`CC(C)=CCC[C@@H](C(=O)O)[C@H]1CC[C@@]2(C)C3=C(CC[C@]12C)[C@@]1(C)CC[C@H](O)C(C)(C)[C@@H]1CC3` [TRAMETENOLIC ACID]: the viability at 10 µM in experiment [1] is 92%. Moreover, the inhibition at 10 µM in experiment [2] was determined as 75%.

With `COc1cc(C(=O)O)ccc1O` [VANILLIC ACID], the viability at 10 µM in experiment [1] is 86%. In addition, in experiment [2], the inhibition at 10 µM was 56.5%.
